Results taken from ChEMBL document CHEMBL1122554, “Synthesis and antitumor activity of tropolone derivatives” (1984).
≈ marks a conversion by molar mass, not a printed value.

What was measured:
Assay type in all cases: functional
KB = experiment: In vitro inhibitory activity against growth of KB cells derived from human epidermoid carcinoma of the mouth; settings: for IC50: Homo sapiens, KB, read-out: ID50 (the source's name)
In short: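 KB human epidermoid carcinoma cells grown at 37 °C in 5% CO2–95% air and seeded at 2100 cells/cm². After 24 h the medium was changed and graded drug (0.3–100 µg/mL) added, two dishes per concentration. After 48 h of exposure, cells were trypsinized and counted by Coulter counter. IC50 was read from a plot of log concentration vs. growth rate (% of control).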

Mus musculus [1] = experiment: In vivo antitumor activity was measured in mice (P388 leukemia) at dose 10 mg/kg after intraperitoneal administration
In short: (§1)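 Groups of six CDF1 mice were inoculated ip with 10⁶ P388 leukemia cells. Ip drug dosing began 24 h later, given once daily for 1 and 5 days. %T/C = median survival time of the treated group ÷ median survival time of the tumor control group × 100.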

Mus musculus [2] = experiment: In vivo antitumor activity was measured in mice (P388 leukemia) at dose 2.5 mg/kg after intraperitoneal administration; in short: as §1
Mus musculus [3] = experiment: In vivo antitumor activity was measured in mice (P388 leukemia) at dose 5 mg/kg after intraperitoneal administration; in short: as §1
Mus musculus [4] = experiment: In vivo antitumor activity was measured in mice (P388 leukemia) at dose 20 mg/kg after intraperitoneal administration; in short: as §1
Mus musculus [5] = experiment: IIn vivo %T/C was measured in mice (P388 leukemia) at dose 10 mg/kg after intraperitoneal administration; in short: as §1
Mus musculus [6] = experiment: In vivo antitumor activity was measured in mice (P388 leukemia) at dose 0.3 mg/kg after intraperitoneal administration; in short: as §1
Mus musculus [7] = experiment: In vivo antitumor activity was measured in mice (P388 leukemia) at dose 0.5 mg/kg after intraperitoneal administration; in short: as §1
Mus musculus [8] = experiment: In vivo antitumor activity was measured in mice (P388 leukemia) at dose 1 mg/kg after intraperitoneal administration; in short: as §1
Mus musculus [9] = experiment: In vivo antitumor activity was measured in mice (P388 leukemia) at dose 100 mg/kg after intraperitoneal administration; in short: as §1
Mus musculus [10] = experiment: In vivo antitumor activity was measured in mice (P388 leukemia) at dose 200 mg/kg after intraperitoneal administration; in short: as §1
Mus musculus [11] = experiment: In vivo antitumor activity was measured in mice (P388 leukemia) at dose 0.6 mg/kg after intraperitoneal administration; in short: as §1
Mus musculus [12] = experiment: In vivo antitumor activity was measured in mice (P388 leukemia) at dose 400 mg/kg after intraperitoneal administration; in short: as §1
Mus musculus [13] = experiment: In vivo antitumor activity was measured in mice (P388 leukemia) at dose 50 mg/kg after intraperitoneal administration; in short: as §1
Mus musculus [14] = experiment: In vivo antitumor activity was measured in mice (P388 leukemia)at dose 100 mg/kg after intraperitoneal administration
In short: (§2)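 Groups of six CDF1 mice inoculated ip with 10⁶ P388 leukemia cells; ip drug treatment begun 24 h after inoculation, listed dose given once a day for 1 and 5 days. Endpoint: median survival time of treated group divided by that of tumor controls ×100 (% T/C).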

Mus musculus [15] = experiment: In vivo antitumor activity was measured in mice (P388 leukemia)at dose 200 mg/kg after intraperitoneal administration; in short: as §2
Mus musculus [16] = experiment: In vivo antitumor activity was measured in mice (P388 leukemia) at dose 1.3 mg/kg after intraperitoneal administration; in short: as §1

Row | SMILES | IC50 (KB) [µg/mL] | ID50 (KB) [µM] | T/C (Mus musculus [3]) [%] | T/C (Mus musculus [9]) [%] | T/C (Mus musculus [10]) [%] | T/C (Mus musculus [12]) [%] | also measured
1 | COc1ccccc1C(c1ccc(C(C)C)cc(=O)c1O)c1ccc(C(C)C)cc(=O)c1O |  |  | 151 |  |  |  | T/C (Mus musculus [4]): 0%; T/C (Mus musculus [5]): 162%
2 | COc1cc2c(c(OC)c1OC)-c1ccc(OC)c(=O)cc1[C@@H](NC(C)=O)CC2 [COLCHICINE] | 2.2 (≈ 5.51 µM) | 6 |  |  |  |  | T/C (Mus musculus [6]): 142%; T/C (Mus musculus [7]): 160%; T/C (Mus musculus [8]): 166%
3 | CC(C)c1ccc(C2OCCc3ccccc32)c(O)c(=O)c1 (stereo not given) | 0.5 (≈ 1.69 µM) | 1.7 |  | 127 | 126 | 108 | T/C (Mus musculus [13]): 128%
4 | CCOC(/C=C/c1ccccc1)c1ccc(C(C)C)cc(=O)c1O (stereo not given) |  |  |  | 112 | 100 | 0 | 
5 | COc1c(C2OCCc3ccccc32)ccc(C(C)C)cc1=O (stereo not given) | 18 (≈ 58 µM) | 58 |  | 93 | 88 | 98 | 
6 | CC(C)c1cccc(=O)c(O)c1 [HINOKITIOL] | 0.5 (≈ 3.04 µM) | 3.6 |  |  |  | 0 | T/C (Mus musculus [13]): 103%; T/C (Mus musculus [14]): 100%; T/C (Mus musculus [15]): 62%
7 | Cc1ccccc1C(c1ccc(C(C)C)cc(=O)c1O)c1ccc(C(C)C)cc(=O)c1O |  |  | 156 |  |  |  | T/C (Mus musculus [2]): 137%; T/C (Mus musculus [4]): 158%
8 | COc1cc(C(C)C)cccc1=O | 49.5 (≈ 278 µM) | 278 |  | 108 | 0 |  | T/C (Mus musculus [13]): 106%
9 | COc1cc(C(C)C)ccc(C2OCCc3ccccc32)c1=O (stereo not given) | 29 (≈ 93.4 µM) | 93 |  | 92 | 94 | 98 | 
10 | O=c1ccccc(C2OCCc3ccccc32)c1O (stereo not given) | 0.5 (≈ 1.97 µM) | 1.6 |  | 104 | 96 | 0 | 
11 | C/C=C/C(OCC)c1ccc(C(C)C)cc(=O)c1O (stereo not given) | 1.2 (≈ 4.57 µM) | 4.5 |  | 101 | 116 | 115 | 

More lines, main results first:

Row | IC50 (KB) [µg/mL] | SMILES | ID50 (KB) [µM] | T/C (Mus musculus [3]) [%] | T/C (Mus musculus [9]) [%] | T/C (Mus musculus [10]) [%] | T/C (Mus musculus [12]) [%] | also measured
12 | 1.1 (≈ 2.46 µM) | COc1cccc(C(c2ccc(C(C)C)cc(=O)c2O)c2ccc(C(C)C)cc(=O)c2O)c1 | 2.4 | 134 |  |  |  | T/C (Mus musculus [1]): 134%; T/C (Mus musculus [2]): 142%
13 | 6.2 (≈ 19.8 µM) | CCOC(c1ccc(C)cc1)c1ccc(C(C)C)cc(=O)c1O (stereo not given) | 9.9 |  | 105 | 105 |  | 
14 | 0.3 (≈ 0.672 µM) | COc1ccc(C(c2cc(C(C)C)ccc(=O)c2O)c2cc(C(C)C)ccc(=O)c2O)cc1 | 0.6 | 156 |  |  |  | 
15 | 0.5 (≈ 1.12 µM) | COc1ccc(C(c2ccc(C(C)C)cc(=O)c2O)c2ccc(C(C)C)cc(=O)c2O)cc1 | 1.1 |  |  |  |  | T/C (Mus musculus [11]): 127%; T/C (Mus musculus [2]): 134%
16 | 0.6 (≈ 1.76 µM) | CCOC(c1ccc(N(C)C)cc1)c1ccc(C(C)C)cc(=O)c1O (stereo not given) | 1.7 |  |  | 128 | 0 | 
17 | 2 (≈ 4.43 µM) | CC(C)c1ccc(C(c2ccc(Cl)cc2)c2ccc(C(C)C)cc(=O)c2O)c(O)c(=O)c1 | 4.4 | 141 |  |  |  | 
18 | 0.5 (≈ 1.52 µM) | CCOC(c1ccc(OC)cc1)c1ccc(C(C)C)cc(=O)c1O (stereo not given) | 1.5 |  |  | 128 | 140 | 
19 | 1.5 (≈ 3.48 µM) | Cc1ccc(C(c2ccc(C(C)C)cc(=O)c2O)c2ccc(C(C)C)cc(=O)c2O)cc1 | 3.4 | 147 |  |  |  | 
20 | 0.3 (≈ 0.629 µM) | COc1ccc(C(c2ccc(C(C)C)cc(=O)c2O)c2ccc(C(C)C)cc(=O)c2O)cc1OC | 0.6 | 156 |  |  |  | T/C (Mus musculus [1]): 158%; T/C (Mus musculus [2]): 137%
21 | 0.5 (≈ 1.97 µM) | CC(C)c1ccc(Cc2ccccc2)c(O)c(=O)c1 | 2 |  | 94 |  | 88 | 
22 | 0.3 (≈ 0.72 µM) | CC(C)c1ccc(C(c2ccccc2)c2ccc(C(C)C)cc(=O)c2O)c(O)c(=O)c1 | 0.7 |  |  |  |  | T/C (Mus musculus [16]): 132%; T/C (Mus musculus [2]): 150%
23 | 0.3 (≈ 0.901 µM) | CCOC(c1ccc(Cl)cc1)c1ccc(C(C)C)cc(=O)c1O (stereo not given) | 0.9 |  | 99 | 109 | 0 | 
24 | 1.4 (≈ 4.24 µM) | CC(C)c1ccc(C(c2ccccc2)c2ccccc2)c(O)c(=O)c1 | 4.2 |  | 119 |  |  | 
25 | 0.7 (≈ 1.52 µM) | CC(C)c1ccc(C(c2ccc(N(C)C)cc2)c2ccc(C(C)C)cc(=O)c2O)c(O)c(=O)c1 | 1.5 | 173 |  |  |  | T/C (Mus musculus [1]): 177%
26 | 0.3 (≈ 1.01 µM) | CCOC(c1ccccc1)c1ccc(C(C)C)cc(=O)c1O (stereo not given) | 1 |  | 102 |  | 0 | 
